KCNK3 block – human KCNK3 channel inhibition, primary screen. AID 602410. B-score at 10 µM. O14649. CHO-KCNK3 thallium flux, FluxOR fluorescence; stronger effect = lower value. 340,000 tested, 0.84% active;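 active means B-score under library mean minus 4 SD, starting fluorescence ratio at most library mean plus 5 SD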;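 further: more negative B-score means stronger inhibition of thallium flux through KCNK3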
KCNK9 block – blocks the human KCNK9 two-pore domain potassium channel. Q9NPC2. HEK293 KCNK9, FluxOR thallium flux fluorescence; stronger effect = lower value. AID 488922. 310,000 tested, 1.2% active. B-score at 10 µM;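 active means ratio B-score over 3 SD below the library mean, with starting fluorescence within 5 SD of its mean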;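 further: negative B-score means less thallium flux so channel inhibition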
Kir21 block – inhibitors of mouse Kir2.1 inward-rectifier potassium channel. P35561. HEK293-Kir2.1, FluxOR thallium flux fluorescence; stronger effect = lower value. B-score at 10 µM. 310,000 tested, 0.85% active. AID 1672;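 active means fluorescence ratio B-score at or below minus 3 SD of library scores, with starting-brightness B-score within 2 SD, cut at about -4.2 in these data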;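 further: channel flux triggered by added potassium and thallium sulfate stimulus; B-score of peak minus minimum fluorescence over baseline after thallium stimulus; more negative B-score means stronger Kir2.1 block with less thallium influx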
Target sequence (P35561 whole entry, looked up): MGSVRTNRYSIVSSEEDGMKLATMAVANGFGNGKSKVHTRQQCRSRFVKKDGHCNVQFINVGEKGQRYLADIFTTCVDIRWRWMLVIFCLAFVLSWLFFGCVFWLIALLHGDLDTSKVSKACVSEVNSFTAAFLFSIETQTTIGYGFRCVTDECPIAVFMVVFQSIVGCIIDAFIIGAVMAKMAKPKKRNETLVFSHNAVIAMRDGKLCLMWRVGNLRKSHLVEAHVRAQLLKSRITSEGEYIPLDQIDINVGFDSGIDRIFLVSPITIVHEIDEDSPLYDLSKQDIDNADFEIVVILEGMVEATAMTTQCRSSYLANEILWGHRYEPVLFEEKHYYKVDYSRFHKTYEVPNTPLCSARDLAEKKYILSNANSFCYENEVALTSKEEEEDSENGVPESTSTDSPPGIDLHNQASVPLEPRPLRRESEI
KCNQ1 inh – human KCNQ1 channel inhibition; CHO-K1 KCNQ1, FluxOR thallium flux fluorescence; stronger effect = higher value; B-score at 10 µM; AID 2642; P51787; 310,000 tested, 1.3% active;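 active means compounds whose thallium flux B-score, printed positive for inhibition, exceeds three library SD while starting fluorescence stays within three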;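 further: channel opened by potassium depolarization with thallium stimulus after 20 min compound exposure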
KCNQ1 act – human KCNQ1 channel potentiation or activation; CHO-K1 KCNQ1, thallium flux FluxOR fluorescence; stronger effect = higher value; B-score at 10 µM; 310,000 tested, 0.35% active;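 active means fluorescence ratio B-score, a plate-corrected score, at least three library SD, with initial intensity B-score within 5 SD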
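assay system = CHO-K1 cells stably expressing KCNQ1 | medium = assay buffer, equal DMSO in all wells | timing = 37 °C overnight plating, 90-min dark dye load, 20-min compound pretreatment | measured by = kinetic FluxOR thallium fluorescence, 10-s 1-Hz baseline, 110-s post-stimulus read | measure = fluorescence change relative to baseline, converted to B score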
hERG rescue – compounds protecting human hERG from proarrhythmic drug block. Q12809. CHO-hERG, FluxOR thallium flux, dofetilide IC70 present. activation (rescue from dofetilide block), less the hit threshold, % at 10 µM. 310,000 tested, 0.51% active;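 active means activation above the mean of controls blocked by dofetilide plus 5 SD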;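 further: thallium influx through hERG after potassium depolarization seen as dye fluorescence rise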
Each line names hits and unclear results; the compound was inactive in the other large screens. Compounds with a hit are over-represented: about 3.8% of the library has one in this group of screens.

O=C(c1ccc(Cl)cc1)C1CCN(C(=S)Nc2ccccc2)CC1	none (no result: KCNK9 block, Kir21 block, KCNQ1 inh, KCNQ1 act, hERG rescue)
COc1ccccc1NC(=O)c1ccccc1C(=O)N(C)Cc1ccccc1	none (no result: KCNK9 block, Kir21 block, KCNQ1 inh, KCNQ1 act, hERG rescue)
CCOC(=O)C(=O)Nc1cc(C)on1	none
CCN(CC)C(=O)c1sc2nc(-c3cccs3)cc(-c3cccs3)c2c1N	KCNK9 block -9.3, KCNQ1 inh 7
CCOC(=O)/C(=C/c1ccc(OC(=O)c2ccccc2)cc1)C(C)=O	Kir21 block -9.4
CC(NC(=O)C(C)N1CCN(Cc2ccccc2)CC1)c1ccc(F)cc1 (stereo not drawn)	none
COc1ccc(/C=C2\C(=O)c3ccccc3OC2c2ccccc2)cc1 (stereo not drawn)	KCNK9 block -6.7
NCC/C=C1/c2ccccc2CSc2ccccc21	Kir21 block -4.35
COc1ccc(C(=O)C2CCCN(Cc3ccc4nonc4c3)C2)c(OC)c1 (stereo not drawn)	Kir21 block -5.2
O=C(COc1ccc2c3c(c(=O)oc2c1)CCC3)N[C@@H](Cc1ccccc1)C(=O)O	hERG rescue 5.3
CCCC(C(=O)NC1CCCC1)N(Cc1ccccc1Cl)C(=O)c1snc(C(N)=O)c1N (stereo not drawn)	none
COc1ccc2c(c1)CN(C)S(=O)(=O)c1ccccc1-2	none (no result: KCNK9 block, Kir21 block, KCNQ1 inh, KCNQ1 act, hERG rescue)
CSC(=S)N/N=C(\C)c1ccc(Br)cc1	KCNQ1 act 41
CCOc1ccc(CN(C)Cc2cc(=O)oc3c(C)c(C)ccc23)cc1OC	none (no result: KCNK9 block, Kir21 block, KCNQ1 inh, KCNQ1 act, hERG rescue)
CC(=O)NCCOC(=O)Nc1sc(=S)n(C)c1C	KCNQ1 inh 8
Oc1oc(C=Nc2ccc(F)cc2F)c2ccccc12	none
COC(=O)/C=C/S(=O)(=O)c1ccc(NC(C)=O)cc1	KCNQ1 inh 6
NC(=O)CN1CCN(Cc2ccc3c(c2)OCO3)CC1	none
Cc1cccc(NC(=O)C2c3ccccc3C(=O)N3CCc4ccccc4C23)n1 (stereo not drawn)	KCNK9 block -7.4
COCC(=O)NC1CCN(S(=O)(=O)c2ccc(C(=O)O)cc2)CC1	none
O=C(COC(=O)c1ccc(F)cc1F)NC1CC1	none
COc1ccc(/C=C(\C#N)C(=O)c2c(C)[nH]c3ccccc23)cc1OC	KCNQ1 inh 6
CCNc1ccc2noc3c2c1C(=O)c1ccccc1-3	KCNQ1 inh 6
COc1ccc(-c2cc(-c3nc4ccccn4c3NCc3ccccc3)ccc2OC)cc1	KCNK3 block -8.7 (no result: KCNK9 block, Kir21 block, KCNQ1 inh, KCNQ1 act, hERG rescue)
O=C(COC(=O)C1CC(=O)N(Cc2ccco2)C1)Nc1ccccc1[N+](=O)[O-] (stereo not drawn)	none (no result: KCNK9 block, Kir21 block, KCNQ1 inh, KCNQ1 act, hERG rescue)
CC(C)N1CCN(Cc2cnc(N3CCCC3)s2)CC1CCO (stereo not drawn)	none (no result: KCNK9 block, Kir21 block, KCNQ1 inh, KCNQ1 act, hERG rescue)
O=C(CSc1nc2ccccc2c(=O)[nH]1)Nc1ccc(C(=O)O)cc1	none
COc1ccc(S(=O)(=O)N2CCc3cc4c(cc3C2C)OCCCO4)cc1 (stereo not drawn)	Kir21 block -4.4
Cc1ccc(C(C)NC(=S)NCc2ccc(F)cc2)cc1C (stereo not drawn)	Kir21 block -11
CCc1ccc(/C=C2\Oc3c(ccc(O)c3CN3CCN(CCO)CC3)C2=O)cc1	KCNQ1 inh 11
O=C(/C=C/c1ccc([N+](=O)[O-])cc1)c1cccnc1	Kir21 block -4.3
C[C@H]1CC[C@H]2C(=O)N3[C@H](c4cccc(N5CCCC5=O)c4)[C@@H](C)CC[C@H]3C(=O)N2[C@@H]1c1cccc(N2CCCC2=O)c1	none (no result: KCNK3 block)
COc1cc(C)ccc1OCCOCCOc1ccc(C)cc1[N+](=O)[O-]	none
CC(=O)Nc1ccc(C=NNc2ccc([N+](=O)[O-])cc2S(=O)(=O)Nc2ccccc2C(=O)O)cc1	none (no result: KCNK9 block, Kir21 block, KCNQ1 inh, KCNQ1 act, hERG rescue)
CCN(C(=O)CSc1nc2ccccc2c(=O)n1-c1ccccc1F)C1CCS(=O)(=O)C1 (stereo not drawn)	KCNK3 block -10.5 (no result: KCNK9 block, Kir21 block, KCNQ1 inh, KCNQ1 act, hERG rescue)
COCC1CCCN(Cc2cn(-c3ccccc3)nc2-c2ccc3c(c2)OCO3)C1 (stereo not drawn)	none
Cc1nn(C(=O)c2cccc([N+](=O)[O-])c2)c(C)c1Sc1ccccc1	Kir21 block -4.35
Cc1nc(C2CCC3C4CCC5=CC(=O)CC[C@]5(C)C4CC[C@]23C)cs1 (stereo partly drawn)	KCNQ1 inh 7 (no result: KCNK3 block)

Assay outcomes: PubChem, Johns Hopkins Ion Channel Center
